Reference: ChEMBL document CHEMBL4316648, “Ipomeolides A and B, Resin Glycosides from Ipomoea pes-caprae and Combination Therapy of Ipomeolide A with Doxorubicin” (J Nat Prod, 2019)
Calls of active or inactive are those of the source. No cut-off for these calls is given here.

How the values were obtained:
HL-60 = experiment: Cytotoxicity in human HL60 cells assessed as reduction in cell viability incubated for 48 hrs by MTT assay; format: functional, cell-based
How it was run: (§1)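 Human tumour lines grown in DMEM with 10% fetal calf serum, 37 °C, 5% CO2, passaged at 60–70% confluency. About 5000 cells/well seeded in triplicate and grown 24 h. Medium then replaced with medium containing compound at various concentrations. After 48 h, MTT (5 mg/mL) added for 4 h. DMSO-soluble formazan read at 590 nm. Doxorubicin served as positive control.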

MDA-MB-231 = experiment: Cytotoxicity in human MDA-MB-231 cells assessed as reduction in cell viability incubated for 48 hrs by MTT assay; format: functional, cell-based; how it was run: as §1
A549 = experiment: Cytotoxicity in human A549 cells assessed as reduction in cell viability incubated for 48 hrs by MTT assay; format: functional, cell-based; how it was run: as §1
MCF7 = experiment: Cytotoxicity in human MCF7 cells assessed as reduction in cell viability incubated for 48 hrs by MTT assay; format: functional, cell-based; how it was run: as §1
K562 [1] = experiment: Potentiation of doxorubicin-induced cytotoxicity in human K562 cells assessed as induction of cell death in presence of 1 uM doxorubicin incubated for 72 hrs by MTT assay; format: functional; conditions: K562, 72 h, read-out: MEC
How it was run: (§2)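 K562 leukaemia cells seeded at equal numbers per well and exposed for 72 h to doxorubicin (1 or 2 μM), the test agent at varying concentrations, or both. Surviving cells counted relative to untreated control. Significance was taken as P < 0.05.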

K562 [2] = experiment: Potentiation of doxorubicin-induced cytotoxicity in human K562 cells assessed as induction of cell death in presence of doxorubicin incubated for 72 hrs by MTT assay; format: functional, cell-based; conditions: K562, 72 h; how it was run: as §2
K562 [3] = experiment: Potentiation of doxorubicin-induced cytotoxicity in human K562 cells assessed as induction of cell death at 3 to 10 uM in presence of 1 uM doxorubicin incubated for 72 hrs by MTT assay; format: functional, cell-based; how it was run: as §2
K562 [4] = experiment: Toxicity in human K562 cells assessed as induction of apoptotic cell death at 4 uM incubated for 72 hrs by Annexin V/propidium iodide staining based assay; conditions: k562, 72 h
How it was run: (§3)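 K562 cells treated for 72 h with doxorubicin, the test agent, or the two combined. They were then stained with labelled annexin V and propidium iodide to show surface phosphatidylserine, and imaged by fluorescence microscopy.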

K562 [5] = experiment: Toxicity in human K562 cells assessed as reduction in cell viability up to 10 uM incubated for 72 hrs by MTT assay; format: cell-based; conditions: k562, 72 h; how it was run: as §2
[6] = Toxicity in human K562 cells assessed as reduction in cell viability incubated for 72 hrs by MTT assay; format: cell-based; conditions: read-out: LD50
How it was run: (§4)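 K562 cells were grown in DMEM with 10% fetal calf serum at 37 °C in 5% CO2. About 5000 cells per well were seeded and grown 24 h. Medium was then replaced with medium holding various compound concentrations for 72 h. Viability was measured by MTT (4 h), reading formazan in DMSO at 590 nm. Survival was compared with untreated control, in triplicate.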

K562 [7] = experiment: Potentiation of doxorubicin-induced apoptotic cell death in human K562 cells at 4 uM in presence of 1 uM doxorubicin incubated for 72 hrs by Annexin V/propidium iodide staining based assay; format: functional; how it was run: as §3
K562 [8] = experiment: Potentiation of doxorubicin-induced cytotoxicity in human K562 cells assessed as induction of cell death at 1 to 10 uM in presence of 2 uM doxorubicin incubated for 72 hrs by MTT assay; format: functional, cell-based; how it was run: as §2
K562 [9] = experiment: Potentiation of doxorubicin-induced cytotoxicity in human K562 cells assessed as induction of cell death at 4 uM in presence of 1 uM doxorubicin incubated for 72 hrs by MTT assay; format: functional
How it was run: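 K562 cells were grown in DMEM with 10% FCS at 37 °C in 5% CO2 and seeded at about 5000 cells per well for 24 h. They were cotreated for 72 h with 1 or 2 μM doxorubicin plus varying test compound up to 10 μM. Survival was read by MTT at 590 nm against untreated control, in triplicate. Significance was set at P < 0.05.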

K562 [10] = experiment: Cytotoxicity in human K562 cells assessed as reduction in cell viability incubated for 48 hrs by MTT assay; format: functional, cell-based; conditions: K562, 48 h; how it was run: as §1
K562 [11] = experiment: Cytotoxicity in human K562 cells assessed as induction of cell death at 1 uM incubated for 72 hrs by MTT assay; format: functional; how it was run: as §4
K562 [12] = experiment: Induction of apoptotic cell death in human K562 cells at 1 uM incubated for 72 hrs by Annexin V/propidium iodide staining based assay; format: functional; how it was run: as §3
K562 [13] = experiment: Cytotoxicity in human K562 cells assessed as reduction in cell viability incubated for 72 hrs by MTT assay; format: functional; conditions: K562, 72 h, read-out: LD50 (the source's name); how it was run: as §4

| SMILES | Activity (HL-60) | Activity (MDA-MB-231) | Activity (A549) | Activity (MCF7) | minimal effective concentration (K562 [1]) [µM] | IC50 (K562 [2]) [µM] | Activity (K562 [3]) | Activity (K562 [4]) | Activity (K562 [5]) | CC50 at 72 h [6] [µM] | Activity (K562 [7]) | Activity (K562 [8]) | Activity (K562 [9]) [%] | IC50 (K562 [10]) [µM] | Activity (K562 [11]) [%] | Activity (K562 [12]) | CC50 (K562 [13]) [µM] |
| --- | --- | --- | --- | --- | --- | --- | --- | --- | --- | --- | --- | --- | --- | --- | --- | --- | --- |
| CCCCCCCCCCCC(=O)O[C@H]1[C@H](O[C@@H]2[C@@H](O[C@@H]3O[C@@H](C)[C@H](OC(=O)[C@@H](C)CC)[C@@H](O)[C@H]3OC(=O)/C=C/c3ccccc3)[C@H]3OC(=O)CCCCCCCCC[C@@H](CCCCC)O[C@@H]4O[C@H](C)[C@@H]5OC(C)(C)O[C@@H]5[C@H]4O[C@@H]3O[C@H]2C)O[C@@H](C)[C@H](O[C@@H]2O[C@@H](C)[C@H](O)[C@H]3OC(C)(C)O[C@@H]23)[C@H]1O | inactive | inactive | inactive | inactive | – | – | – | – | – | – | – | – | – | – | – | – | – |
| CCCCCCCCCCCC(=O)O[C@H]1[C@H](O[C@@H]2[C@@H](O[C@@H]3O[C@@H](C)[C@H](OC(=O)[C@@H](C)CC)[C@@H](O)[C@H]3O)[C@H]3OC(=O)CCCCCCCCC[C@@H](CCCCC)O[C@@H]4O[C@H](C)[C@H](O)[C@H](O)[C@H]4O[C@@H]3O[C@H]2C)O[C@@H](C)[C@H](O[C@@H]2O[C@@H](C)[C@H](O)[C@@H](O)[C@H]2O)[C@H]1O | inactive | inactive | inactive | inactive | 4 | 8.5 | Active | Non-Toxic | Non-Toxic | 20 | Active | Active | 47 | 18.3 | – | – | – |
| CCCCCCCCCCCC(=O)O[C@H]1[C@H](O[C@@H]2[C@@H](O[C@@H]3O[C@@H](C)[C@H](OC(=O)[C@@H](C)CC)[C@H]4OC(C)(C)O[C@@H]34)[C@H]3OC(=O)CCCCCCCCC[C@@H](CCCCC)O[C@@H]4O[C@H](C)[C@@H]5OC(C)(C)O[C@@H]5[C@H]4O[C@@H]3O[C@H]2C)O[C@@H](C)[C@H](O[C@@H]2O[C@@H](C)[C@H](O)[C@H]3OC(C)(C)O[C@@H]23)[C@H]1O | inactive | inactive | inactive | inactive | – | – | – | – | – | – | – | – | – | – | – | – | – |
| COc1cccc2c1C(=O)c1c(O)c3c(c(O)c1C2=O)C[C@@](O)(C(=O)CO)C[C@@H]3O[C@H]1C[C@H](N)[C@H](O)[C@H](C)O1 [DOXORUBICIN] | – | – | – | – | – | – | – | – | – | – | – | – | – | – | 11 | inactive | 2 |
